Assay outcomes from PubChem BioAssay.
PKA-R1A act: PKA-R1A complex activation | P00514+P68181 | PKA-R1A dissociation, Cy5-IP20 fluorescence polarization; scaled: DMSO 0%, 113 µM cGMP 100% | activation, % at 11.4 µM | 340,000 compounds, 0.083% hits;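 active means percent activation above the mean of all tested compounds plus 3 SD, cut at about 19% in these data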;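 further: higher means more PKAc released from R1A so a rise in polarization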
PKA-R2B act: activators of human PKA-R2B complex. P22694+P31323. AID 504700. 340,000 compounds, 0.079% hits. activation, % at 11.4 µM. PKA-R2B holoenzyme dissociation, Cy5-IP20 fluorescence polarization; R2B truncated from residue 108, S112A mutant; 0% DMSO only, 100% 113 µM cGMP;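 active means activation above a cutoff set at the mean over all compounds plus 3 SD, cut at about 18% in these data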;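 further: higher means more holoenzyme dissociation and a rise in polarization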
PG9 binder: small molecules binding HIV-1 gp120 antibody PG9 | inhibition, % at 6.7 µM | TR-FRET gp120-PG9 antibody binding | 360,000 compounds, 0.43% hits | AID 624416; in the data active means inhibition above about 8.5%
NR2E3 ag-1: NR2E3 (human) agonism. Q9Y5X4. GST-NR2E3/biotin-RetCOR TR-FRET, 1536-well. inhibition of corepressor binding, % at 4.78 µM. 320,000 compounds, 0.12% hits. AID 2300;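 active means percent inhibition above the cutoff of mean plus 3 SD of all tested compounds, set per screening campaign, cut at about 20% in these data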
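Material: NR2E3–RetCOR corepressor complex / Amount: 1.35 nM GST-NR2E3 / Medium: Tris pH 7.5 / Compound: single nominal compound dose of 4.8 µM / Incubation: 5 h at 4 °C / Technique: TR-FRET, Eu(K)-anti-GST donor, streptavidin-D2 acceptor, ex 340, em 617/671 nm / Read-out basis: percent loss of FRET ratio relative to control wells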
NR2E3 ag-2: agonists of human NR2E3 nuclear receptor. inhibition of corepressor binding, % at 3.98 µM. CHO-S Gal4-NCOR/VP16-NR2E3 two-hybrid, luciferase. AID 602229. Q9Y5X4. 360,000 compounds, 0.35% hits;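 active means inhibition above the mean of all tested compounds plus 3 SD, cut at about 70% in these data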;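 further: higher means lower luciferase signal from less NR2E3 corepressor binding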
Rev-erbA mod: Rev-erb alpha (human) modulation; P20393; Rev-erbα–FITC-DNA binding, fluorescence polarization, 90 min; activity, % at 10 µM; 370,000 compounds, 0.79% hits; AID 1259318;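 active means activity above about 14%, limit read from the data; passing the limit was not always enough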
Target sequence (P20393 whole entry, looked up): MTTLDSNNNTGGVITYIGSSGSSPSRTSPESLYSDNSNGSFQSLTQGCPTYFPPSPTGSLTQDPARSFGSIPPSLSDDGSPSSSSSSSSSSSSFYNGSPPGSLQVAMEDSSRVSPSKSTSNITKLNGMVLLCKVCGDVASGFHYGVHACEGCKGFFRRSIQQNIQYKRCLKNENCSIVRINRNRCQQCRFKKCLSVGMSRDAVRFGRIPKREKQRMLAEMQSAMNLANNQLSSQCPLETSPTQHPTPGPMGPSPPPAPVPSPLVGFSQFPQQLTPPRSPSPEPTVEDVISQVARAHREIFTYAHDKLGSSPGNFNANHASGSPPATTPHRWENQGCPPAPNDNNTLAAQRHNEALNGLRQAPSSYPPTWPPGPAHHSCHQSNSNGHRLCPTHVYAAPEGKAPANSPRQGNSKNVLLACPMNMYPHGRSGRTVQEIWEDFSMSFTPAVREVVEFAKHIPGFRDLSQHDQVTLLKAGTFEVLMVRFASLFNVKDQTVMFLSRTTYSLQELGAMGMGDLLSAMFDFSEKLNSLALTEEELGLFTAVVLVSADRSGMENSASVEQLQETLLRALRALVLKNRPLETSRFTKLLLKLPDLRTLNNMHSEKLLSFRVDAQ
PG9 bind confirm: confirmation of small molecules binding HIV-1 gp120 antibody PG9. TR-FRET PG9 antibody binding, biochemical. AID 651571. shares compounds with PG9 binder. inhibition, % at 6.7 µM. 1,500 compounds, 90% hits; in the data active means inhibition above about 9%
PGV04 Ab binding: PGV04 control antibody binding, counter-screen | shares compounds with PG9 binder | TR-FRET PGV04 antibody-gp120 binding, biochemical | inhibition, % at 6.7 µM | 1,500 compounds, 95% hits | AID 651604; in the data active means inhibition above about 9.5%
PG9 bind DR: small molecules binding HIV-1 gp120 antibody PG9 | shares compounds with PG9 binder | TR-FRET PG9 antibody-gp120 binding inhibition | 95 tested, under 10 active | IC50, µM; in the data active means IC50 below about 10 µM
PGV04 binding DR: counter-screen for PG9 binders: binding to control antibody PGV04; shares compounds with PG9 binder; TR-FRET binding to control antibody PGV04; IC50, µM; 95 compounds, 20% hits; AID 651937
PG126 binding DR: binds control antibody PG126 in PG9 counter-screen. shares compounds with PG9 binder. TR-FRET binding to antibody PG126, counterscreen. IC50, µM. 95 compounds, 20% hits. AID 651939
Of the large screens only hits and unclear results are named; the others gave an inactive call (follow-up assays come after a bar, where shown). Only some compounds are listed: those with a hit (about 1.6% of all), similar ones and a draw of the others. Unless noted, no stated cut-off is given here; in the data, active means IC50 below about 9 µM; inactive means the rest.

COCCNC(=O)c1c(N)[nH]c(C(=O)c2ccc(Br)cc2)c1-c1c(OC)ccc2ccccc12	none (no result: PKA-R1A act, PKA-R2B act, PG9 binder, NR2E3 ag-1, NR2E3 ag-2)
CC[C@H](C)[C@H](N)C(=O)O	none (no result: PKA-R1A act, PKA-R2B act, PG9 binder, NR2E3 ag-1, NR2E3 ag-2)
C[C@H](O)[C@@H]1CN2CCc3ccc(N4CCOCC4)cc3[C@@H]2C[C@@H]1N(C)CC1CCCCC1	none (no result: PKA-R1A act, PKA-R2B act, PG9 binder, NR2E3 ag-1, NR2E3 ag-2)
N#C/C(=C\c1ccc(O)cc1)c1nc2ccccc2o1	none
COC(=O)[C@]12C[C@H](CC(=O)NCc3cccc(C(F)(F)F)c3)C(=O)N(Cc3ccco3)C1=C[C@H](C1CCCC1)O[C@@H]2C	none (no result: PKA-R1A act, PKA-R2B act, PG9 binder, NR2E3 ag-1, NR2E3 ag-2)
Cc1ccsc1C=Nn1c(-c2n[nH]c3c2CCC3)n[nH]c1=S	none (no result: PKA-R1A act, PKA-R2B act, PG9 binder, NR2E3 ag-1, NR2E3 ag-2)
CCOc1ccccc1C(=O)Nc1ccc(C(=O)NCC2COc3ccccc3O2)cc1 (configuration not stated)	none (no result: PKA-R1A act, PKA-R2B act, PG9 binder, NR2E3 ag-1, NR2E3 ag-2)
N/C(=N\c1nc(CSc2nc3ccccc3s2)cc(=O)[nH]1)Nc1ccc(F)cc1	PG9 binder 9.3 | PG9 bind confirm 27.4 | PGV04 Ab binding 39.6
COC(=O)C1=C(C)N(Cc2ccc(C(F)(F)F)cc2)C(=NCc2ccccc2C(F)(F)F)NC1c1ccccc1C(F)(F)F (configuration not stated)	none (no result: PKA-R1A act, PKA-R2B act, NR2E3 ag-1, NR2E3 ag-2)
CSc1nc(SC(C)C(=O)O)c2c3c(sc2n1)COC(C)(C)C3 (configuration not stated)	PG9 binder 9.0 | PG9 bind confirm 21.5 | PGV04 Ab binding 30.4
CC(C)(C)C(=O)OC12CCCN(C1)/C(=C/c1ccc(C#N)cc1)C2 (configuration not stated)	none (no result: PKA-R1A act, PKA-R2B act, PG9 binder, NR2E3 ag-1, NR2E3 ag-2)
CC1(Cc2cc(Cl)ccc2C(F)(F)F)C(=O)Nc2ccc(OC(F)(F)F)cc21 (configuration not stated)	none (no result: PKA-R1A act, PKA-R2B act, PG9 binder, NR2E3 ag-1, Rev-erbA mod)
COC(=O)c1cc(Br)c(=O)n(-c2cccc(F)c2)c1	PG9 binder 11.4 | PG9 bind confirm 19.2 | PGV04 Ab binding 23.3
O=C(Nc1ccccc1)c1cnc(-c2ccccc2)nc1-c1ccccc1	PG9 binder 16.2 | PG9 bind confirm 20.4 | PGV04 Ab binding 27.9
Cc1cccc(C)c1NC(=O)Cn1nc(-c2ccc(Cl)s2)ccc1=O	PG9 binder 11.1 | PG9 bind confirm inactive | PGV04 Ab binding inactive
C=CCn1c(C)c(C(=O)OCC)c2cc(O)c3ccccc3c21	PG9 binder 11.4 (no result: NR2E3 ag-1) | PG9 bind confirm inactive | PGV04 Ab binding inactive | PG9 bind DR inactive | PGV04 binding DR inactive | PG126 binding DR inactive
COc1ccc(Cc2nc3ccc(C(=O)N4C[C@@H](C)O[C@@H](C)C4)cc3o2)cc1OC	none
CCN(CC(=O)Nc1ccc(NC(C)=O)cc1)C(=O)CSc1ncnc2sc(C)c(C)c12	PG9 binder 11.3 | PG9 bind confirm inactive | PGV04 Ab binding 24.4
Cc1ccc(NC(=O)CSc2nc3sc(C)cc3c(=O)n2C)cc1	PG9 binder 16.7 | PG9 bind confirm 15.8 | PGV04 Ab binding 25.9
COC(=O)c1cc(Br)c(=O)n(-c2ccc(OC)cc2)c1	PG9 binder 9.9 | PG9 bind confirm 16.8 | PGV04 Ab binding 21.9
COc1ccc2oc(=N)c(C(=O)Nc3ccccc3)cc2c1	PG9 binder 17.6 | PG9 bind confirm inactive | PGV04 Ab binding 9.2
Cc1ccc(NC(=O)CSc2nc(O)cc(=O)n2C)cc1	none
O=C(Nc1nc2ccccc2c(=O)s1)c1ccc(F)cc1Cl	PG9 binder 70.7 | PG9 bind confirm 60.0 | PGV04 Ab binding 77.2
O=c1[nH]c2ccccc2cc1CN(c1ccccc1)S(=O)(=O)c1ccccc1	PG9 binder 18.2 | PG9 bind confirm 25.0 | PGV04 Ab binding 26.7
CCOC(=O)CC(=O)CSc1nc(-c2ccccc2)cc(-c2ccccc2)c1C#N	none
Cc1cccc(OCC(=O)NCc2ccccc2)c1	none
Cc1nc(SCCc2nc3ccccc3[nH]2)c2oc3ccccc3c2n1	PG9 binder 28.8 (no result: NR2E3 ag-1) | PG9 bind confirm 10.8 | PGV04 Ab binding 13.4
COc1ccc(/C(O)=C2/C(=O)C(=O)N(CCN(C)C)C2c2cccnc2)cc1C (configuration not stated)	PG9 binder 12.7 | PG9 bind confirm 21.7 | PGV04 Ab binding 27.5
CCOc1ccc(/C(O)=C2\C(=O)C(=O)N(c3ccccn3)C2c2ccccc2F)c(C)c1 (configuration not stated)	PG9 binder 9.6 (no result: NR2E3 ag-1) | PG9 bind confirm 22.2 | PGV04 Ab binding 31.9
Cc1sc2ncnc(SCC(=O)N3CCCCC3)c2c1C	none
O=C(CN(Cc1ccc(Br)cc1)S(=O)(=O)c1ccccc1)NCc1cccnc1	none
Cc1ccc(OCCC(=O)OCC(=O)c2ccc3c(c2)NC(=O)CO3)cc1	PG9 binder 26.6 | PG9 bind confirm 19.6 | PGV04 Ab binding 37.8
Cc1nc(SCC(=O)NC(C)c2ccccc2)c2oc3ccccc3c2n1 (configuration not stated)	PG9 binder 14.7 | PG9 bind confirm inactive | PGV04 Ab binding 9.6
COC(=O)c1sc(NC(=O)C2CCCCC2C(=O)O)c(C(=O)OC)c1C (configuration not stated)	PG9 binder 12.7 | PG9 bind confirm 17.7 | PGV04 Ab binding 22.8
C#CCNC(=O)C[C@H]1C[C@@]2(C(=O)OC)C(=C[C@H](C(C)(C)C)O[C@@H]2C)N(Cc2ccco2)C1=O	none (no result: PKA-R1A act, PKA-R2B act, PG9 binder, NR2E3 ag-1, NR2E3 ag-2)
CC1(Cc2ccccc2OC(F)(F)F)C(=O)Nc2cc(-c3ccccc3Cl)ccc21 (configuration not stated)	none (no result: PKA-R1A act, PKA-R2B act, NR2E3 ag-1)
CCN(CC)C(=O)CN1C(=O)C2CCCCN2C(=O)c2ccccc21 (configuration not stated)	none (no result: PKA-R1A act, PKA-R2B act, PG9 binder, NR2E3 ag-1, NR2E3 ag-2)
CCCOc1ccc(C(=O)N2CCC(Oc3cccnc3)CC2)cc1	none (no result: PKA-R1A act, PKA-R2B act, PG9 binder, NR2E3 ag-1, NR2E3 ag-2)
S=c1nc(Cc2ccc(Cl)cc2)[nH]c2ccccc12	PG9 binder 15.6 (no result: PKA-R1A act, PKA-R2B act) | PG9 bind confirm inactive | PGV04 Ab binding 11.2
COc1cccc(NC(=O)c2cc3ccccc3oc2=O)c1	none
CC(=O)OC[C@]1(OC(C)=O)C[C@@]23CC[C@H]4[C@@](C)(CCC[C@@]4(C)C(=O)O)[C@@H]2CC[C@@H]1C3	none
Cc1ccc(OCc2nnc(SCC(=O)c3ccc4ccccc4c3)n2-c2ccc(Cl)cc2)cc1	none (no result: PKA-R1A act, PKA-R2B act, PG9 binder, NR2E3 ag-1, NR2E3 ag-2)
O=C1COc2ccc(C(=O)COC(=O)c3ncc(Cl)c(Cl)c3Cl)cc2N1	PG9 binder 10.7 | PG9 bind confirm 17.5 | PGV04 Ab binding 27.4
COC(=O)[C@]12C[C@H](CC(=O)N3CCN(C(=O)c4ccco4)CC3)C(=O)N(Cc3ccccc3)C1=C[C@H](C1CCCC1)O[C@@H]2C	none (no result: PKA-R1A act, PKA-R2B act, NR2E3 ag-1, NR2E3 ag-2)
